From PubChem BioAssay
Rows were chosen to be rich in hits. Some 0.94% of all compounds tested hit in one or more screens of this group.
PKA-R1A act = PKA-R1A complex activation | P00514+P68181 | PKA-R1A dissociation, Cy5-IP20 fluorescence polarization; scaled: DMSO 0%, 113 µM cGMP 100% | activation, % at 11.4 µM | 340,000 compounds, 0.083% hits | AID 504707;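 active = percent activation above the mean of all tested compounds plus 3 SD, cut at about 19% in these data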;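 also: higher means more PKAc released from R1A so a rise in polarization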
aDG glyco act = alpha-DG glycosylation activation. 360,000 compounds, 0.22% hits. Pro5-aDG cells, alpha-DG glycosylation AlphaScreen (IIH6); 0% Pro5, 100% B10-LARGE cell signal. activation, % at 10 µM;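 active = activation of at least 8% versus controls, or a plate z-score of at least 8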;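 also: Pro5 are CHO cells carrying HIG-tagged alpha-DG that lacks glycosylation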
UCH37 inh = inhibitors of human deubiquitinating enzyme UCH37. Q9Y5K5. purified proteasome/UCH37, Ub-AMC cleavage fluorescence. inhibition, % (concentration not given with the values). 330,000 compounds, 0.33% hits. AID 588478;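 active = mean inhibition over replicate wells above about 20%, limit read from the data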
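Assay system: Proteasome-bound UCH37. Buffer or medium: pH 7.4 Tris-HCl (50 mM) with ovalbumin, ATP-MgCl2, DTT. Incubation: 30 min preincubation with enzyme, 25 min cleavage at room temperature. Measured by: fluorescence, ex 355 nm, em 460 nm. Read-out basis: percent inhibition. Control set: wells without proteasome as full block, compound-free enzyme plus substrate as uninhibited.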
CTSL1 counter = counter-screen for PFM18AAP inhibitors: inhibitors of F. hepatica cathepsin L1; recombinant F. hepatica cathepsin L1, Z-Leu-Arg-MCA fluorescence; inhibition, % at 5.96 µM; 300,000 compounds, 0.49% hits; AID 1906;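 active = inhibition above the mean of all tested compounds plus 3 SD, set per screening campaign, cut at about 17% in these data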
PKA-R2B act = activators of human PKA-R2B complex. 340,000 compounds, 0.079% hits. P22694+P31323. activation, % at 11.4 µM. PKA-R2B holoenzyme dissociation, Cy5-IP20 fluorescence polarization; R2B truncated from residue 108, S112A mutant; 0% DMSO only, 100% 113 µM cGMP;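 active = activation above a cutoff set at the mean over all compounds plus 3 SD, cut at about 18% in these data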;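 also: higher means more holoenzyme dissociation and a rise in polarization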
Target sequence (P31323 whole entry, looked up, other chains not shown, the tested form may be a part): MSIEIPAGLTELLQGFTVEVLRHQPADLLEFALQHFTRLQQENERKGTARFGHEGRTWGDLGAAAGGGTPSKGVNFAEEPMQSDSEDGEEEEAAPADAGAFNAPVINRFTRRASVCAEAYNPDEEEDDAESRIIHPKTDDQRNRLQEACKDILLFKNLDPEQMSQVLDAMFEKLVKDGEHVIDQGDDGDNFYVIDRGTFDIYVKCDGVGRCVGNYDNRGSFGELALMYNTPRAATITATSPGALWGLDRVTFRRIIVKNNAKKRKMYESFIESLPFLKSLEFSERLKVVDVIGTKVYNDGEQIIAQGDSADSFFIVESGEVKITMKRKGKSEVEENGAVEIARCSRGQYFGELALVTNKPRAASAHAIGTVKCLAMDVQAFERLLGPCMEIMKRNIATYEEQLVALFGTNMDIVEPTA
A number is an active result; - = inactive; . = no result shown.

SMILES	PKA-R1A act	aDG glyco act	UCH37 inh	CTSL1 counter	PKA-R2B act
O=C(CCCC(=O)Nc1ccccc1Br)NN=Cc1c(F)cccc1Cl	.	.	-	.	.
CC1CCCN(CCCNC(=O)c2ccc3c(c2)N(Cc2ccccc2F)C(=O)c2ccccc2S3(=O)=O)C1 (centres undefined)	-	-	.	-	-
O=C(c1cccc(Cl)c1)N1CCN(C2CCCCC2)CC1	-	-	-	25	-
Cc1cc(C)cc(N=C2NC(=O)CS2)c1	-	-	-	-	-
Cc1c(N=c2c(=O)c3ccccc3c2=O)c(=O)n(-c2ccccc2)n1C	.	.	.	56	.
O=C1C(Cl)=C(N2CCCCCC2)C(=O)N1c1ccccc1	-	-	-	19	-
COc1ccccc1CNC(=O)C(CC(C)C)NC(=O)C1CCC(C)CC1 (centres undefined)	-	-	-	-	-
O=C(/C=C/c1ccc2c(c1)OCCO2)N1CCN(c2ccc(F)cc2)CC1	-	-	-	-	-
O=C(CC(c1ccccc1)c1ccccc1)Nc1ccc(Cl)cn1	-	-	34	-	-
Cc1cc(N(CN2CCCC2=O)C(=O)c2ccc(OC(C)C)cc2)no1	-	-	-	19	-
CC1=CC(C)(C)N2C(=O)C(=Nc3ccc(O)cc3)c3cccc1c32	-	-	-	44	-
O=C(CNC(=O)/C(=C\c1ccc(F)cc1)NC(=O)c1ccccc1)OCc1ccccc1	-	-	27	-	-
CC(C)CC(NC(=O)C1CCC(C)CC1)C(=O)NCc1ccco1 (centres undefined)	-	-	-	23	-
COc1cccc(CN(C)C(=O)c2csc3c2CCCC3)c1OC	-	-	-	18	-
COCCCNc1nc2c(-c3cccc(C)c3)nnn2c2ccccc12	-	-	-	18	-
COc1ccc(NC(=S)NN=Cc2ccc(F)c(F)c2)cc1	.	.	-	.	.
COCCCNc1nc2c(-c3ccc(C)cc3)nnn2c2ccccc12	-	-	-	-	-
CC(C)[C@H](NC(=O)[C@H](CCCN=C(N)N)NC(=O)NC(Cc1ccccc1)C(=O)O)C(=O)NC(C=O)CCCN=C(N)N (some centres undefined)	-	-	-	112	-
Cc1nn(-c2ccccc2)c(Cl)c1C=NNC(=O)CCNc1n[nH]c(=O)[nH]c1=O	.	.	-	.	.
Fc1ccccc1SCc1nnc(-c2ccccc2Br)o1	-	-	32	-	-
COc1cc(OC)c(OC)cc1C=Nn1c(-c2n[nH]c3c2CCC3)n[nH]c1=S	.	.	-	.	.
Oc1ccc(N=Cc2ccc(OCc3ccccc3)cc2)cc1	-	-	-	45	-
CCOc1cc(C=NNC(=O)NN(C)c2ncc(C(F)(F)F)cc2Cl)ccc1O	.	.	-	.	.
CCN(CC(=O)NC(C)(C)C)C(=O)CCl	-	-	-	20	-
COc1ccc(-c2oc(NC(=O)CCl)c(C#N)c2-c2ccc(OC)cc2)cc1	-	-	-	61	-
SMILES	PKA-R1A act	aDG glyco act	UCH37 inh	CTSL1 counter	PKA-R2B act
COc1cc(/C=C/c2[nH]c(=O)[nH]c(=O)c2[N+](=O)[O-])cc([N+](=O)[O-])c1O	-	-	21	-	-
O=C(Cn1ncc2c(=O)oc3ccccc3c21)N(Cc1ccco1)C1CCCCC1	-	-	-	44	-
CCCCC/C=C\C/C=C\C/C=C\CCCCC(=O)O	-	-	-	34	-
COc1cccc(NC(=O)c2ccncc2)c1	-	-	-	-	-
NCCCCCc1nnc(SCC(=O)Nc2cccc(Cl)c2)o1	-	-	-	17	-
O=C1NCC(c2ccccc2)C1C(=O)NN=Cc1ccc(-c2cccc(Cl)c2Cl)o1 (centres undefined)	.	.	-	.	.
O=C(CSc1nc2ccccc2s1)NN=Cc1ccc(C(=O)O)cc1	.	.	-	.	.
CCn1c(CNc2cccc(C(F)(F)F)c2)n[nH]c1=S	-	-	32	-	-
CCn1c(COc2cccc(C)c2)nnc1SCC(=O)CC(=O)Nc1ccccc1OC	-	-	-	17	-
Cc1ccccc1C(=O)Oc1cccc(Nc2ncnc3ccccc23)c1	-	6.3	-	-	-
CCOC(=O)c1[nH]c(C)c(/C(O)=C2\C(=O)C(=O)N(CCN(C)C)C2c2ccncc2)c1C (centres undefined)	-	-	29	-	-
O=C1C2C3C=CC(CC3)C2C(=O)N1c1ccc(Br)cc1[N+](=O)[O-] (centres undefined)	-	-	-	-	-
COc1ccc(-c2ccc(/C=C(\NC(=O)c3ccccc3)C(=O)N3CCOCC3)o2)cc1	-	-	-	78	-
N#Cc1c(-n2cccc2C=NO)sc2c1CCCC2	.	.	-	.	.
CCOC(=O)/C=C/C(=O)Nc1ccc(-c2nnc3n2CCCCC3)cc1	-	-	-	37	-
CCOC(=O)/C=C/C(=O)Nc1ccc(S(=O)(=O)N2CCCCCC2)cc1	-	-	-	31	-
CC(=O)Nc1sc(NN=Cc2ccc(C)cc2)nc1-c1ccc(C)cc1	.	.	-	.	.
Cc1ccc(NC(=O)C2CC(=O)N/C(=N/N=Cc3ccco3)S2)cc1 (centres undefined)	.	.	-	.	.
COc1ccc(Cl)cc1NC(=O)NCC1CCN(Cc2cc(C)ccc2C)CC1	-	-	-	-	-
Oc1c(Br)cccc1C=NNc1c(F)c(F)c(F)c(F)c1F	.	.	-	.	.
Cc1ccc(S(=O)(=O)C(NC(=O)c2ccccc2)=C(Cl)Cl)cc1	-	-	-	-	-
O=[N+]([O-])c1cc(S(=O)(=O)N=C(c2ccccc2)N2CCOCC2)ccc1Cl	.	.	-	.	.
CCCCC12CN3CCN(CC(C3)C1=NNC(=O)Nc1ccccc1)C2	.	.	-	.	.
Cc1cc(C(F)(F)F)nn1CC(=O)N(C)C1CCCCC1	-	-	32	-	-
COc1cccc(C(=O)NN=Cc2ccc(Oc3ccc([N+](=O)[O-])cn3)c(OC)c2)c1	.	.	-	.	.
SMILES	PKA-R1A act	aDG glyco act	UCH37 inh	CTSL1 counter	PKA-R2B act
COc1cc(NC(=S)N2CCC(C(N)=O)CC2)cc(OC)c1	-	-	-	-	-
CCCCCCCCn1ccc(=N)cc1	-	-	-	-	-
COc1ccccc1C(=O)OCc1nc(N)nc(Nc2ccccc2C)n1	-	-	-	-	-
O=C(NN=Cc1ccccn1)c1cc(Br)ccc1O	.	.	-	.	.
COc1ccc(C=NNc2ncccc2[N+](=O)[O-])c(OC)c1	.	.	-	.	.
COCc1c(C(=O)OCc2nc(N)nc(Nc3ccccc3C)n2)oc2ccccc12	-	-	-	17	-
O=C(c1ccc(Cl)c(S(=O)(=O)N2CCCC2)c1)N1CCN(c2ccccc2)CC1	-	-	-	35	-
CC(=NNS(=O)(=O)c1ccc(C)cc1)c1ccc(C)s1	.	.	-	.	.
N=C1/C(=C/c2ccc(-c3cccc(C(=O)O)c3)o2)C(=O)N=C2SC(CC(=O)N3CCOCC3)=NN12	-	-	24	-	-
CC(=NNC(=S)NCc1ccccc1)c1ccc2ccccc2c1OC(F)F	.	.	-	.	.
Cc1csc(SCc2nnc(-c3ccccc3Br)o2)n1	-	-	-	-	-
O=C(CCN1CCOCC1)N1CCc2c([nH]c3ccccc23)C1c1cccc(Cl)c1 (centres undefined)	-	-	23	-	-
C=CCOc1ccc(C(=O)c2ccccc2)c(OCC(=O)NC2(C#N)CCCC2)c1	-	-	-	18	-
